Measurements from different studies.
Lines come from different studies, so protocols differ.

| Structure (SMILES) | system | conditions | AUC |
| --- | --- | --- | --- |
| COc1cc(C(=O)NC2CCN(C)CC2)c(F)cc1Nc1ncc(C(F)(F)F)c(Oc2cccc3c2C(=O)N(C)C3)n1 | human, plasma | oral, 200 mg, multiple doses, once daily, steady state, patients | 35.4 µM·h |
| CCOc1ccc(Cc2cc([C@@H]3O[C@H](CO)[C@@H](O)[C@H](O)[C@H]3O)ccc2Cl)cc1 | human, plasma | oral, 10 mg, multiple doses, steady state | 493 ng·h/mL |
| CS(=O)(=O)CCNCc1ccc(-c2ccc3ncnc(Nc4ccc(OCc5cccc(F)c5)c(Cl)c4)c3c2)o1 | human, serum | oral, 1250 mg, single dose | 9070 ng·h/mL |
| CC(C)(C)OC[C@@H]1C(=O)NCCN1C(=O)C[C@H](N)Cc1cc(F)c(F)cc1F | human, plasma | oral, 5 mg, multiple doses, once daily, steady state | 94.2 ng·h/mL |
| Cn1c(=O)oc2ccc(-c3ccc(C[C@@H](C#N)NC(=O)[C@@H]4CNCCCO4)cc3)cc21 | male human, plasma | oral, 65 mg, single dose, healthy volunteers | 24.7 µM·h |
| C[C@@H](c1ccc2nccn2c1)n1nnc2ncc(-c3cnn(C)c3)nc21 | human, plasma | oral, 600 mg | 12800 ng·h/mL |
| CS(=O)(=O)CCC#N | human, plasma | oral, 1000 mg, multiple doses, once daily | 723000 ng·h/mL |
| NS(=O)(=O)NCCNc1nonc1C(=NO)Nc1ccc(F)c(Br)c1 | human, plasma | oral, 600 mg, multiple doses, twice daily, steady state, patients | 22.9 µM·h |
| Cc1ccc(C(=O)N(CCCN)[C@@H](c2oc3cc(Cl)ccc3c(=O)c2Cc2ccccc2)C(C)C)cc1 | human, plasma | intravenous, 6 mg/m², single dose, patients, infusion | 8150 ng·h/mL |
| OC[C@H]1O[C@@H](c2ccc(Cl)c(Cc3ccc(O[C@H]4CCOC4)cc3)c2)[C@H](O)[C@@H](O)[C@@H]1O | male human, plasma | oral, 25 mg, multiple doses, once daily, steady state, healthy volunteers | 3960 ng·h/mL |
